High-throughput results: PubChem BioAssay, ICCB-Longwood Screening Facility, Harvard Medical School
Ab BasE inh: BasE siderophore enzyme inhibitors, primary screen, biochemical, Acinetobacter baumannii ATCC 17978, fluorescence polarization; purified BasE, fluorescence polarization binding displacement; inhibition, % (test concentration not listed); 0.1% of 84,000 active; AID 485350, 2010; in the data active = inhibition above about 25%, passing the limit was not always enough
KSHV LANA nucl: inhibitors of KSHV LANA-nucleosome binding, primary screen, biochemical, fluorescence polarization, FITC-LANA1-23, chicken nucleosomes; 0.3% of 51,000 active; z-score (concentration not given with the values); FITC-LANA1-23 / chicken nucleosome fluorescence polarization; active compounds read low;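 active = both repeat wells score below -2 in polarization z-score versus plate sample wells, excluding overly bright wells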
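System – purified chicken nucleosomes with FITC-labelled LANA N-terminal peptide (1-23) · Amount – 240 nM purified chicken nucleosomes (480 nM peptide binding sites), final · Also added – 50 nM FITC-LANA1-23 probe · Medium – TEN-BT buffer, pH 7.5 · Incubation – compound with peptide–nucleosome mix 10–45 min at room temperature · Detection – fluorescence polarization, ex 480 nm, em 535 nm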
Large screens that a line does not name were inactive; ! = not confirmed by another sample. Many of the other results were omitted from the sample, so hits are more common in it than they were.

NS(=O)(=O)c1ccc(N2CCOCC2)c(C(=O)O)c1	none (no result: KSHV LANA nucl)
O=C(O)CC1S/C(=N/N=C/c2ccccc2)NC1=O (stereo not drawn)	none
O=C(O)C1Nc2c(I)cccc2C2C=CCC12 (stereo not drawn)	Ab BasE inh 47
COC(=O)c1ccc([C@@H]2Nc3c(C)cccc3[C@@H]3C=CC[C@@H]32)cc1	none (no result: KSHV LANA nucl)
CC(C)C(C(=O)O)n1c(-c2cccs2)n[nH]c1=S (stereo not drawn)	none (no result: KSHV LANA nucl)
CCN(CC)C(=O)Cn1cc(/C=C2\C(=O)NC(=O)N(CC)C2=O)c2ccccc21	KSHV LANA nucl -2.7
CC(C)(C)N/N=C/c1ccc(O)c(O)c1O	none (no result: KSHV LANA nucl)
O=c1oc2ccccc2c(O)c1Cc1cc(Cl)c2cccnc2c1O	none (no result: KSHV LANA nucl)
Cc1cccc(C)c1NC(=O)CCCN1C(=O)NC2(CCCC2)C1=O	none (no result: KSHV LANA nucl)
N#C/C(=C/c1ccc(-c2cc(C(=O)O)ccc2Cl)o1)C(=O)NCCc1c[nH]c2ccccc12	Ab BasE inh 31
C/C(=C\C(=O)c1ccc(Cl)cc1)Nc1ccncc1	none
CC(C)c1nc(NCc2ccccc2)c(C#N)c2c1CCCC2	none
Cc1ccc(C)n1-c1cc(Cl)ccc1N1CCCCC1	none (no result: KSHV LANA nucl)
Nc1cc[n+](CC(O)CO)cc1 (stereo not drawn)	KSHV LANA nucl -3.07
O=C1c2ccccc2-c2n[nH]c3cccc1c23	KSHV LANA nucl -2!
Cc1cc(O)cc(=O)n1C	none
O=C1Oc2ccccc2C2c3sc(=O)[nH]c3SC(c3ccccc3)C12 (stereo not drawn)	none
Cn1nccc1C(N)c1ccccc1 (stereo not drawn)	Ab BasE inh 26
COC(=O)C1=C(C)NC(C)=C(C(=O)OCCSc2ccccc2)C1C (stereo not drawn)	none
CCC(C)c1ccc(O)c(NC(=O)c2cccnc2)c1 (stereo not drawn)	none (no result: KSHV LANA nucl)
O=C(Cc1ccccc1)OCc1nnc(-c2ccccc2)o1	none
S=c1[nH]ncc2ccccc12	none (no result: KSHV LANA nucl)
CC1Cc2ccccc2N1CC(=O)Nc1ccccc1Cl (stereo not drawn)	none (no result: KSHV LANA nucl)
NC(=O)Cn1c2[n+](c3ccccc31)CC(O)CS2 (stereo not drawn)	KSHV LANA nucl -2.37
CCCC(C)C(=O)Nc1ccc(-c2nc3ccccc3o2)cc1 (stereo not drawn)	KSHV LANA nucl -2.2
Cn1nc(-c2ccc(F)cc2)nc2c(=O)n(C)c(=O)nc1-2	KSHV LANA nucl -4.8
O=C(Nc1ccc(N2CCOCC2)cc1)Nc1ccc2nc(-c3ccco3)c(-c3ccco3)nc2c1	none
O=C(Nc1ccc(OCc2ccccc2)cc1)N1CCN(C(=O)C2COc3ccccc3O2)CC1 (stereo not drawn)	none (no result: KSHV LANA nucl)
O=C(Cc1nc2ccccc2s1)c1ccc(O)cc1O	none (no result: KSHV LANA nucl)
Cc1ccc(NC(=O)/C(C#N)=N/Nc2ccc(C(=O)O)cc2)c(C)c1	none (no result: KSHV LANA nucl)
CC(C)n1c(=O)[nH]c2cc(C(=O)Nc3ccccc3N3CCCC3)ccc21	none
NC(=O)CC12CC3CC(C1)CC(CC(N)=O)(C3)C2	Ab BasE inh 57
COc1ccc(C(=O)NCC2COc3ccccc3O2)cc1 (stereo not drawn)	none
CCOc1ccc2nc(SCC(=O)Nc3ccccc3)[nH]c2c1	none (no result: KSHV LANA nucl)
COc1cccc2c1C(=O)c1c(O)c3c(c(O)c1C2=O)C[C@@](O)(C(C)=O)C[C@@H]3OC1CC(N)C(O)C(C)O1 (stereo partly drawn)	KSHV LANA nucl -6.03
COc1ccc(N/N=C(\C#N)C(=O)Nc2ccccc2C(=O)O)cc1Cl	Ab BasE inh 80 (no result: KSHV LANA nucl)
COc1cccc(NC(=O)Cn2ncc3c2-c2ccccc2OC3)c1	KSHV LANA nucl -2.31
CCOC(=O)N1CCN(C(=O)CC2c3ccccc3Oc3ccccc32)CC1	none
C/C(=C\C(=O)c1cccnc1)Nc1ccccc1O	Ab BasE inh 30
O=C(CSc1nc2ccccc2c(=O)[nH]1)c1ccc(S(=O)(=O)N2CCCCC2)cc1	none (no result: KSHV LANA nucl)
